Measured values from ChEMBL document CHEMBL3627626, “6-Substituted Pyrrolo[2,3-d]pyrimidine Thienoyl Regioisomers as Targeted Antifolates for Folate Receptor α and the Proton-Coupled Folate Transporter in Human Tumors” (J Med Chem, 2015).
The source made the active and inactive calls. The rule behind the calls is not given here.

T1: Trifunctional purine biosynthetic protein adenosine-3 (Homo sapiens, UniProt P22102)
T1 sequence (P22102 whole entry): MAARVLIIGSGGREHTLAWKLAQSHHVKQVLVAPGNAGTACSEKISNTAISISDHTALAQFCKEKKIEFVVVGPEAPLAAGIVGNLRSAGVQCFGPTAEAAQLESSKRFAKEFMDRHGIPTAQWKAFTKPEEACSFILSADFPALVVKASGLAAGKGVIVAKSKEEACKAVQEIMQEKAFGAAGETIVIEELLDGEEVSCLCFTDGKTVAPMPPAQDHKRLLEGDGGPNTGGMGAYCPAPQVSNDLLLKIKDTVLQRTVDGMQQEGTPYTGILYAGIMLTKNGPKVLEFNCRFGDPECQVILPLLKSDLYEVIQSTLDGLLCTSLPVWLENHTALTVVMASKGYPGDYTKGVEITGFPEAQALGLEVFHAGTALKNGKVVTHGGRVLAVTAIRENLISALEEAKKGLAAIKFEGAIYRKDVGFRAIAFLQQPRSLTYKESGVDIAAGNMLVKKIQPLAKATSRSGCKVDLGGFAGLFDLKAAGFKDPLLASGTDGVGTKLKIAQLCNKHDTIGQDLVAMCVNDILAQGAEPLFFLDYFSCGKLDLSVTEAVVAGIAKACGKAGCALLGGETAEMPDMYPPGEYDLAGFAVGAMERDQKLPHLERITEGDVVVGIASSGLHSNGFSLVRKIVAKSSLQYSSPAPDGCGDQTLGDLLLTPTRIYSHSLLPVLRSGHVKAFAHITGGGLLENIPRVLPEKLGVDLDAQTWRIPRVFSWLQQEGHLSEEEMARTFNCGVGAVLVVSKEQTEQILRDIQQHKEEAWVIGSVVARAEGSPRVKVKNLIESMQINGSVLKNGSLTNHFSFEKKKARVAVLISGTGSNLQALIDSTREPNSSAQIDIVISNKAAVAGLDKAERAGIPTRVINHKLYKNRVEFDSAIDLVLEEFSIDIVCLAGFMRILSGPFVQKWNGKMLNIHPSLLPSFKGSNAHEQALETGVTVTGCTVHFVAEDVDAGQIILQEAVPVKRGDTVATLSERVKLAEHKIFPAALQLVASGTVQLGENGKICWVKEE

T2: Trifunctional purine biosynthetic protein adenosine-3 (Homo sapiens) (UniProt P22102)
T2 sequence (whole entry): T1 sequence (P22102 whole entry)

T3: Proton-coupled folate transporter (Homo sapiens) (UniProt Q96NT5)
T3 sequence (whole entry): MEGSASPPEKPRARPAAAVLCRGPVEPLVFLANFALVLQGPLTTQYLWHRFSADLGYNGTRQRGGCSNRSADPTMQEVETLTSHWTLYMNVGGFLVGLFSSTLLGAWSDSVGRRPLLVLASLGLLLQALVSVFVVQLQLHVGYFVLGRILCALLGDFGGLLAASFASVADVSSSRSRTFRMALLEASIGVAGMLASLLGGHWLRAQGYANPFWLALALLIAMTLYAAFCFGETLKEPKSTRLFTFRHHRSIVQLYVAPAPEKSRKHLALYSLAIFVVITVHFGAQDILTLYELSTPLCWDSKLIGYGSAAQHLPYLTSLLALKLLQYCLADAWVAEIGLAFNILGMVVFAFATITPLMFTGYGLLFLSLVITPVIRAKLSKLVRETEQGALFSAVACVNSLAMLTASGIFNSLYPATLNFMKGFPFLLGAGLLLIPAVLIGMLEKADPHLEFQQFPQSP

B1: Proton-coupled folate transporter (Homo sapiens), Q96NT5 (protein)
chain: T3 sequence (whole entry)

Key:
KB [1] = experiment: Antiproliferative activity against human KB cells expressing FRalpha/PCFT/RFC assessed as cell growth inhibition after 96 hrs by CellTiter-Blue assay; type: functional, cell-based
KB [2] = experiment: Antiproliferative activity against human KB cells expressing FRalpha/PCFT/RFC assessed as cell growth inhibition after 96 hrs by CellTiter-Blue assay in presence of 200 nM folic acid; type: functional, cell-based
R2 [3] = experiment: Cytotoxicity against PCFT-null Chinese hamster R2 cells assessed as cell growth inhibition after 96 hrs by CellTiter-Blue assay; type: cell-based, Cricetulus griseus; details: R2, 96 h
[4] = target: T1, Trifunctional purine biosynthetic protein adenosine-3; experiment: Inhibition of human recombinant His-tagged GARFTase assessed as formation of 5,8-dideazafolate from 10-formyl-5,80-dideazafolic acid measured every 15 secs over 20 mins by spectrophotometric analysis
[5] = target: T2, Trifunctional purine biosynthetic protein adenosine-3 (Homo sapiens); experiment: Inhibition of GARFTase in human KB cells expressing FRalpha/PCFT/RFC assessed as cell growth inhibition after 96 hrs by CellTiter-Blue assay in presence of adenosine; type: cell-based
[6] = target: T2, Trifunctional purine biosynthetic protein adenosine-3 (Homo sapiens); experiment: Inhibition of GARFTase in human KB cells expressing FRalpha/PCFT/RFC assessed as cell growth inhibition after 96 hrs by CellTiter-Blue assay in presence of AICA; type: cell-based
[7] = target: T1, Trifunctional purine biosynthetic protein adenosine-3; experiment: Inhibition of GARFTase in human KB cells expressing FRalpha/PCFT/RFC assessed as incorporation of [14C(U)]-glycine into [14C]-formyl GAR preincubated for 1 hr followed by azaserine, L-glutamine, 14C(U)]-glycine addition measured after 16 hrs; type: cell-based
In short: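 In situ assay in KB cells. Cells were exposed to a range of drug concentrations with [14C]glycine for 16 h under proliferation-assay conditions, with azaserine present. Radiolabelled metabolites were extracted and separated on anion exchange columns, and [14C]formyl GAR quantified. Mean ±SE of three experiments.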

R2 [8] = experiment: Cytotoxicity against Chinese hamster R2 cells transfected with empty PCDNA3 assessed as cell growth inhibition after 96 hrs by CellTiter-Blue assay; type: cell-based, Cricetulus griseus
SK-OV-3 [9] = experiment: Antitumor activity against human SKOV3 cells expressing RFC/PCFT/FRalpha xenografted in folate-replete diet fed NCR SCID mouse assessed as tumor growth inhibition at 28 mg/kg, iv administered every 4 days on day 3, 7, 11 measured on day 21 relative to control; type: functional
In short: (§1)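 Ten-week-old female NCR SCID mice, fed a folate-deficient or standard folate-replete diet, were implanted subcutaneously and bilaterally with SKOV3 tumour fragments. Randomised at 5 mice/group. Dosed intravenously, 0.2 mL per injection, in 5% ethanol/1% Tween-80/0.5% NaHCO3 in water at pH 6.5, on days 3, 7 and 11. Tumours measured twice weekly and mice weighed daily. T/C taken on day 21; growth delay and log cell kill also reported.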

[10] = target: Folate receptor alpha (Homo sapiens) (UniProt P15328); experiment: Displacement of [3H]-folic acid from human FRalpha expressed in Chinese hamster RT16 cells after 15 mins relative to folic acid; type: cell-based
Chain of Folate receptor alpha (Homo sapiens) (P15328 25-234 limits assumed): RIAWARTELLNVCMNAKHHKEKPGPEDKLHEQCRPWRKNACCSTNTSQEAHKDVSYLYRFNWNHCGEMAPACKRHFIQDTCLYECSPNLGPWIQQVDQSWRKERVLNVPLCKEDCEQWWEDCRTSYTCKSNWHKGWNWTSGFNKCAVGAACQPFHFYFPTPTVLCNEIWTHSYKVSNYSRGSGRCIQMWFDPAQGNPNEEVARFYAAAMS
In short: (§2)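 Competitive binding to surface folate receptor on RT16 (FRα) or D4 (FRβ) CHO cells. Cells were acid-washed (pH 3.5) to strip bound folate, then incubated in HEPES-buffered saline pH 7.4 with 50 nM [3H]folic acid plus unlabeled ligand (0–1000 nM) for 15 min at 0 °C. Bound label was normalised to protein. Affinity is the inverse molar ratio for 50% displacement, with folic acid set to 1. Mean of 4–10 experiments ±SE.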

[11] = target: Folate receptor beta (Homo sapiens) (UniProt P14207); experiment: Displacement of [3H]-folic acid from human FRbeta expressed in Chinese hamster D4 cells after 15 mins relative to folic acid; type: cell-based; in short: as §2
Chain of Folate receptor beta (Homo sapiens) (P14207 17-230 limits assumed): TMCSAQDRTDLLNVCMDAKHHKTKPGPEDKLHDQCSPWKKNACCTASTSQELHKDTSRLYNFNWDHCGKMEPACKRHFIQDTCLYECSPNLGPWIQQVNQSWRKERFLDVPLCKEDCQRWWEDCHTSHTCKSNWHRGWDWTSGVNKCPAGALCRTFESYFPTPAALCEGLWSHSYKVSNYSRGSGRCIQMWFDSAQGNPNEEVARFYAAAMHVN

SK-OV-3 [12] = experiment: Antiproliferative activity against human SKOV3 cells after 96 hrs by CellTiter-Blue assay; type: functional, cell-based; details: SK-OV-3, 96 h
In short: (§3)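 IGROV1 and SKOV3 cells plated at ~2500–5000 cells/well in folate-free RPMI 1640 with 10% dialyzed FBS, antibiotics and 2 nM LCV, over a range of drug concentrations, ±200 nM folic acid in parallel. Incubated up to 96 h. Viability read by Cell Titer Blue fluorescence (ex 560/em 590 nm).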

SK-OV-3 [13] = experiment: Antiproliferative activity against human SKOV3 cells after 96 hrs by CellTiter-Blue assay in presence of 200 nM folic acid; type: functional, cell-based; details: SK-OV-3, 96 h; in short: as §3
IGROV-1 = experiment: Antiproliferative activity against human IGROV1 cells after 96 hrs by CellTiter-Blue assay; type: functional, cell-based; details: IGROV-1, 96 h; in short: as §3
Mus musculus [14] = experiment: Toxicity in folate-replete diet fed NCR SCID mouse xenografted with human SKOV3 cells expressing RFC/PCFT/FRalpha assessed as body weight loss at 28 mg/kg, iv administered every 4 days on day 3, 7, 11; type: organism-based, SK-OV-3; details: in vivo, 96 h
SK-OV-3 [15] = experiment: Antitumor activity against human SKOV3 cells expressing RFC/PCFT/FRalpha xenografted in folate-deficient diet fed NCR SCID mouse assessed as delay in tumor growth at 28 mg/kg, iv administered every 4 days on day 3, 7, 11 measured twice per week; type: functional, organism-based
In short: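 Female NCR SCID mice, 10 weeks old, given bilateral subcutaneous SKOV3 tumor fragments and randomized at 5 mice/group. Fed ad libitum a folate-deficient diet or a standard folate-replete diet. Dosed intravenously at 0.2 mL/injection on a Q4dx3 schedule (days 3, 7, 11). […] Tumors measured twice weekly; mice weighed daily.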

Mus musculus [16] = experiment: Toxicity in folate-deficient diet fed NCR SCID mouse xenografted with human SKOV3 cells expressing RFC/PCFT/FRalpha assessed as body weight loss at 28 mg/kg, iv administered every 4 days on day 3, 7, 11 relative to control; type: organism-based, SK-OV-3; details: in vivo, 96 h; in short: as §1
[17] = Binding affinity to human RFC expressed in Chinese hamster PC43-10 cells assessed as cell growth inhibition after 96 hrs by CellTiter-Blue assay
[18] = target: T3, Proton-coupled folate transporter (Homo sapiens); experiment: Binding affinity to human PCFT expressed in Chinese hamster R2/PCFT4 cells assessed as cell growth inhibition after 96 hrs by CellTiter-Blue assay in presence of 200 nM folic acid; type: cell-based
In short: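 Human-PCFT-transfected R2 CHO cells, precultured with G418, were plated at ~2500–5000 cells/well across a range of drug concentrations. Medium was folate-free RPMI 1640 (pH 7.2) with 25 nM LCV and 10% dialyzed FBS. Parallel wells received 200 nM folic acid. Incubated up to 96 h, then read with CellTiter Blue fluorescence (ex 560/em 590 nm).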

[19] = target: T2, Trifunctional purine biosynthetic protein adenosine-3 (Homo sapiens); experiment: Inhibition of GARFTase in human KB cells expressing FRalpha/PCFT/RFC assessed as cell growth inhibition after 96 hrs by CellTiter-Blue assay in presence of thymidine; type: cell-based
[20] = target: T3, Proton-coupled folate transporter (Homo sapiens); experiment: (§4) Binding affinity to human PCFT expressed in Chinese hamster R2/PCFT4 cells assessed as intracellular drug transport rate at 37 degC at pH 6.8 measured over 2 mins by Lineweaver-Burk plot analysis; type: cell-based
In short: (§5)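 R2/PCFT4 CHO cells were grown as monolayers, transferred to spinner flasks, and used as suspensions (5–10 × 10⁷ cells). Uptake was quenched with ice-cold DPBS and cells were NaOH-solubilized. Results are pmol/mg protein; Kt and Vmax come from Lineweaver–Burke plots.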

R2 [21] = experiment: Cellular uptake in PCFT-null Chinese hamster R2 cells at 0.5 uM at 37 degC at pH 5.5 measured over 2 mins; type: ADME, cell-based, Cricetulus griseus; details: r2, pH 5.5, 2 min
In short: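 R2/PCFT4 or PCFT-null R2 CHO cells were grown in suspension from spinner flasks. Uptake of 0.5 μM [3H]drug measured over 2 min at 37 °C in MES-buffered saline pH 5.5, with or without 10 μM unlabeled competitor. Uptake was quenched with ice-cold DPBS and cells solubilised in NaOH. Results are pmol/mg protein, mean ±SEM of three experiments.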

[22] = target: T3, Proton-coupled folate transporter (Homo sapiens); experiment: (§6) Binding affinity to human PCFT expressed in Chinese hamster R2/PCFT4 cells assessed as intracellular drug transport rate at 37 degC at pH 5.5 measured over 2 mins by Lineweaver-Burk plot analysis; type: cell-based; in short: as §5
[23] = substrate: Nc1nc2[nH]c(CCCc3cc(C(=O)N[C@@H](CCC(=O)O)C(=O)O)cs3)cc2c(=O)[nH]1; experiment: as §6; type: cell-based; in short: as §5
[24] = substrate: Nc1nc2[nH]cc(CCc3ccc(C(=O)N[C@@H](CCC(=O)O)C(=O)O)cc3)c2c(=O)[nH]1; experiment: as §6; type: cell-based; in short: as §5
[25] = substrate: Nc1nc2[nH]c(CCCc3cc(C(=O)N[C@@H](CCC(=O)O)C(=O)O)cs3)cc2c(=O)[nH]1; experiment: as §4; type: cell-based; in short: as §5
[26] = substrate: Nc1nc2[nH]cc(CCc3ccc(C(=O)N[C@@H](CCC(=O)O)C(=O)O)cc3)c2c(=O)[nH]1; experiment: as §4; type: cell-based; in short: as §5

Molecule	IC50 (KB [1]) [µM]	IC50 (KB [2]) [µM]	IC50 (R2 [3]) [µM]	Ki [4] [µM]	inhibition [5]	inhibition [6]	IC50 [7] [µM]	IC50 (R2 [8]) [µM]	Activity [10] [%]	Activity [11] [%]	further results
Nc1nc(N)c2c(CCCc3cc(C(=O)N[C@@H](CCC(=O)O)C(=O)O)cs3)coc2n1	0.0703	> 1	> 1	6.5	inactive	inactive	0.101	> 1			
Nc1nc2[nH]c(CCCc3ccc(C(=O)N[C@@H](CCC(=O)O)C(=O)O)s3)cc2c(=O)[nH]1		0.101			inactive	inactive			70	50	T/C (SK-OV-3 [9]): 79%; IC50 (SK-OV-3 [12]): 0.0022 µM; IC50 (SK-OV-3 [13]): 0.047 µM; IC50 (IGROV-1): 0.00073 µM; Activity (Mus musculus [14]): Non-toxic; Activity (SK-OV-3 [15]): Active; Activity (Mus musculus [16]): 7.9%; IC50 [17]: 0.101 µM
Nc1nc(N)c2c(CCCc3csc(C(=O)N[C@@H](CCC(=O)O)C(=O)O)c3)coc2n1				5.5	inactive	inactive	0.082				
Nc1nc2[nH]c(CCCc3csc(C(=O)N[C@@H](CCC(=O)O)C(=O)O)c3)cc2c(=O)[nH]1	0.00017	0.337	0.355	0.013	inactive	inactive	0.0024	> 1	60	35	Activity [18]: Active; inhibition [19]: Active
Nc1nc2[nH]cc(CCc3ccc(C(=O)N[C@@H](CCC(=O)O)C(=O)O)cc3)c2c(=O)[nH]1 [PEMETREXED]											K [20]: 0.27 µM; Drug uptake (R2 [21]): Not Active; K [22]: 0.044 µM
B1											Vmax [23]: 24.6 pmol/mg/min; Vmax [24]: 13.4 pmol/mg/min; Vmax [25]: 3 pmol/mg/min; Vmax [26]: 9.2 pmol/mg/min
